We go through seven compounds from ChEMBL document CHEMBL4304758, “Development of Peptide-Based Sirtuin Defatty-Acylase Inhibitors Identified by the Fluorescence Probe, SFP3, That Can Efficiently Measure Defatty-Acylase Activity of Sirtuin” (J Med Chem, 2019).

In test [1] the target is T1, NAD-dependent protein deacetylase sirtuin-1 (Homo sapiens) (UniProt Q96EB6).
T1 sequence (whole entry): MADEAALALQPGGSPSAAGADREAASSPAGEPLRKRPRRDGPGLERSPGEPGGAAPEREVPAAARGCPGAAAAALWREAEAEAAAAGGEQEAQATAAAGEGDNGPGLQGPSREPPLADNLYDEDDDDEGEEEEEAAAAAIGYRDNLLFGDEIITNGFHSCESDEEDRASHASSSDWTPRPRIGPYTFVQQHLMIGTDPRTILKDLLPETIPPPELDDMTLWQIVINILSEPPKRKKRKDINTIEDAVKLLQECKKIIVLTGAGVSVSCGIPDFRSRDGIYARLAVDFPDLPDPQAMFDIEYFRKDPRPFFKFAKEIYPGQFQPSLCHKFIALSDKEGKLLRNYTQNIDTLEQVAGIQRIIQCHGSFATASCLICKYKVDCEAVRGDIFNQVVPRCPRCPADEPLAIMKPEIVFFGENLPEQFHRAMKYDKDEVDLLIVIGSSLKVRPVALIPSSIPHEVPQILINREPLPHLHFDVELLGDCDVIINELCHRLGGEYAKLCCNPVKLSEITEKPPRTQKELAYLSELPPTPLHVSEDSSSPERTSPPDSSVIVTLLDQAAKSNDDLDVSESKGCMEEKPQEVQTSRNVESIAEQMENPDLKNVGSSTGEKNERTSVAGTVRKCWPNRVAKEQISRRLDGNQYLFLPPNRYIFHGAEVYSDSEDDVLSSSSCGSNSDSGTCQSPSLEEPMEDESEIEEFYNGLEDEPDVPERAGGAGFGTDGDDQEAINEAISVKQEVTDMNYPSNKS
Nature of the test: Inhibition of recombinant human C-terminal His6-tagged SIRT1 (Met1 to Ser747 residues) demyristoylase activity expressed in Escherichia coli at 1 uM using p53(Myr)-AMC as substrate measured after 3 hrs in presence of NAD+ and trypsin by fluorescence assay relative to control. The gist of the method:
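SIRT1 at 14 nM final with 50 μM p53(Myr)-AMC and 500 μM NAD⁺ in Tris-HCl pH 8.0/NaCl/DTT/Triton buffer, 0.5% DMSO, 3 h at room temperature. Trypsin (100 nM final) plus nicotinamide (1 mM final) then added. Fluorescence Ex 355/Em 460 nm read every 5 min for 20 min at 37 °C. n = 3.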

Test [2] deals with T2, NAD-dependent protein deacetylase sirtuin-3, mitochondrial (Homo sapiens) (UniProt Q9NTG7).
T2 sequence (whole entry): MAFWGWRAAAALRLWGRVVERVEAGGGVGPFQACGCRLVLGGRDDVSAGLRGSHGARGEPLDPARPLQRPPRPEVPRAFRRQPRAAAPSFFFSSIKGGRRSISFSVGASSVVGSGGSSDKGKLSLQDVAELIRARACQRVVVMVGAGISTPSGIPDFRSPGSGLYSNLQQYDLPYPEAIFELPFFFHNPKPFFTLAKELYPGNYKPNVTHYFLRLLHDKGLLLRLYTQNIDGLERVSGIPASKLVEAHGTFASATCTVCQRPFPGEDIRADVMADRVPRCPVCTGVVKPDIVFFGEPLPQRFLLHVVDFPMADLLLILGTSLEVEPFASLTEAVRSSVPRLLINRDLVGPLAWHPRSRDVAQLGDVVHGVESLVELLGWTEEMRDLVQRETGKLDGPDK
Description: Inhibition of recombinant human SIRT3 (118 to 399 residues) demyristoylase activity expressed in Escherichia coli at 1 uM using p53(Myr)-AMC as substrate measured after 3 hrs in presence of NAD+ and trypsin by fluorescence assay relative to control. In short, it runs like this: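 SIRT3 at 120 nM with 50 μM p53(Myr)-AMC and 500 μM NAD⁺ in Tris-HCl pH 8.0/NaCl/DTT/Triton buffer, 0.5% DMSO, 3 h at room temperature. Trypsin (100 nM) plus nicotinamide (1 mM) then added. Fluorescence Ex 355/Em 460 nm every 5 min for 20 min at 37 °C. n = 3.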

Test [3] addresses T1, NAD-dependent protein deacetylase sirtuin-1 (Homo sapiens). Description: Inhibition of recombinant human C-terminal His6-tagged SIRT1 (Met1 to Ser747 residues) defatty-acylase activity expressed in Escherichia coli at 2 uM using SFP3 as substrate measured at 5 mins interval for 60 mins in presence of NAD+ by fluorescence assay relative to control.
The target in test [4] is T3, NAD-dependent protein deacetylase sirtuin-2 (Homo sapiens) (UniProt Q8IXJ6).
T3 sequence (whole entry): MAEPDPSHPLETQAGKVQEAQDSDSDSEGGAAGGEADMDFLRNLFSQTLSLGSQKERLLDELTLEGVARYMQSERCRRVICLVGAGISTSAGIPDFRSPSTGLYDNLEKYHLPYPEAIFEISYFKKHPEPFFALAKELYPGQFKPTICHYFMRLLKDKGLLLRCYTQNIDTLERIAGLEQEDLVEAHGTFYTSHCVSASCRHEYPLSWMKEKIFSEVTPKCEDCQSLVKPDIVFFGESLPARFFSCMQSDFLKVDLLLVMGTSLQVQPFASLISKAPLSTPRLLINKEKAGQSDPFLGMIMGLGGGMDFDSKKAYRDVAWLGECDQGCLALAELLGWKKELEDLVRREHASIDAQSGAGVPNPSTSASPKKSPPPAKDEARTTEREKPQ
Nature of the test: Inhibition of recombinant human SIRT2 deacylation activity at 1 uM using Fluor de Lys Sirt2 as substrate measured at 5 mins interval for 30 mins in presence of NAD+ by fluorescence assay relative to control.

For test [5], the target named is T3, NAD-dependent protein deacetylase sirtuin-2 (Homo sapiens). Description: Inhibition of recombinant human SIRT2 demyristoylase activity at 1 uM using p53(Myr)-AMC as substrate measured after 3 hrs in presence of NAD+ and trypsin by fluorescence assay relative to control.
The target of test [6] is T2, NAD-dependent protein deacetylase sirtuin-3, mitochondrial (Homo sapiens). Nature of the test: Inhibition of recombinant human SIRT3 (118 to 399 residues) defatty-acylase activity expressed in Escherichia coli at 2 uM using SFP3 as substrate measured at 5 mins interval for 60 mins in presence of NAD+ by fluorescence assay relative to control. The gist of the method:
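SIRT3 at 60 nM final with 2.5 μM SFP3 and 500 μM NAD⁺ in Tris-HCl pH 8.0, 150 mM NaCl, 1 mM DTT, 0.05% Triton X-100. Final DMSO 0.2%, or 0.5% for AGK2/NAM. Fluorescence Ex 485/Em 535 nm every 5 min for 60 min at 37 °C. n = 3.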

The target in test [7] is T3, NAD-dependent protein deacetylase sirtuin-2 (Homo sapiens). Description: Inhibition of recombinant human SIRT2 defatty-acylase activity at 2 uM using SFP3 as substrate measured at 5 mins interval for 60 mins in presence of NAD+ by fluorescence assay relative to control.
In test [8] the target is NAD-dependent protein deacylase sirtuin-6 (Homo sapiens) (UniProt Q8N6T7). Nature of the test: Inhibition of recombinant human N-terminal polyhis-tagged SIRT6 (1 to 355 residues) defatty-acylase activity expressed in Escherichia coli at 2 uM using SFP3 as substrate measured at 5 mins interval for 60 mins in presence of NAD+ by fluorescence assay relative to control.
Test [9] deals with T3, NAD-dependent protein deacetylase sirtuin-2 (Homo sapiens). Nature of the test: Inhibition of recombinant human SIRT2 defatty-acylase activity using SFP3 as substrate measured at 5 mins interval for 60 mins in presence of NAD+ by fluorescence assay.
In test [10] the test system is HeLa. Description: Cytotoxicity against human HeLa cells assessed as reduction in cell viability at 50 uM measured after 72 hrs by CCK8 assay. It counts as functional, cell-based. In short, it runs like this:
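HeLa cells, 1.0 × 10⁴ per well on PLL-coated plates, grown overnight in DMEM with 10% FBS and penicillin/streptomycin, 37 °C, 5% CO₂. Compounds added in DMEM (2% DMSO stock), range 1.56–50 μM final, for 72 h. CCK-8 reagent then 2 h at 37 °C, absorbance read at 450 nm. DMSO control.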
(In general: Tetrazolium dyes change colour on reduction, which living cells bring about.)

The target of test [11] is T3, NAD-dependent protein deacetylase sirtuin-2 (Homo sapiens). Nature of the test: Inhibition of recombinant human SIRT2 demyristoylase activity using H4K16-Myr as substrate measured after 2 hrs in presence of NAD+ by HPLC analysis. The gist of the method:
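H4K16-Myr at 100 μM with 500 μM NAD⁺ and 175 nM SIRT2 in Tris-HCl pH 8.0/NaCl/Triton buffer without DTT, 0.5% DMSO, 2 h at 37 °C. Inhibitors at 0.1–10 μM; AGK2 at 50 μM, NAM at 500 μM. Stopped with HCl/MeOH. Demyristoylated H4K16 product measured by HPLC at 280 nm. Percent inhibition, n = 3.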

Test [12] has the same target. Description: Non-competitive inhibition of recombinant human SIRT2 defatty-acylase activity at 15 to 30 nM using SFP3 as substrate measured at 1 min interval for 30 mins in presence of varying levels of NAD+ by Michaelis-Menten plot analysis.
Test [13] has the same target. Nature of the test: Inhibition of recombinant human SIRT2 deacylation activity using H4K16-Ac as substrate measured after 30 mins in presence of NAD+ by HPLC analysis. In short, it runs like this: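 H4K16-Ac peptide at 100 μM with 500 μM NAD⁺ and 175 nM SIRT2 in Tris-HCl pH 8.0/NaCl/Triton buffer lacking DTT, 0.5% DMSO, 30 min at 37 °C. Inhibitors at 0.01–10 μM. Stopped with HCl in MeOH. Deacetylated product quantified by reversed-phase HPLC at 280 nm.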

The target is the same in test [14]. Description: Time-dependent inhibition of recombinant human SIRT2 defatty-acylase activity at 62.5 to 1000 nM using SFP3 as substrate measured at 5 mins interval for 60 mins in presence of NAD+ by fluorescence assay.
Test [15] shares this target. Description: Time-dependent inhibition of recombinant human SIRT2 defatty-acylase activity at 15.6 to 250 nM using SFP3 as substrate measured at 5 mins interval for 60 mins in presence of NAD+ by fluorescence assay.

Calls of active or inactive are those of the source. The calls are words filed in the database; no cut-off is given here. Non-standard residues stand in square brackets, D forms with d. Residues, ends and D or L forms follow the SMILES beside them. *: point of attachment. Lys(thiomyristoyl) = CCCCCCCCCCCCCC(=S)NCCCC[C@H](N)C(=O)O; X3 = CN(C)c1ccc(/N=N/c2ccc(CCC(=O)*)cc2)cc1; X4 = CN(C)c1ccc(/N=N/c2ccc(CC(=O)*)cc2)cc1; X2 = CN(C)c1ccc(/N=N/c2ccc(C(=O)*)cc2)cc1; X1 = O=C(Cc1ccc(/N=N/c2ccc(O)cc2)cc1)*

Sequence of NAD-dependent protein deacylase sirtuin-6 (Homo sapiens) (Q8N6T7 whole entry, the tested form may be a part): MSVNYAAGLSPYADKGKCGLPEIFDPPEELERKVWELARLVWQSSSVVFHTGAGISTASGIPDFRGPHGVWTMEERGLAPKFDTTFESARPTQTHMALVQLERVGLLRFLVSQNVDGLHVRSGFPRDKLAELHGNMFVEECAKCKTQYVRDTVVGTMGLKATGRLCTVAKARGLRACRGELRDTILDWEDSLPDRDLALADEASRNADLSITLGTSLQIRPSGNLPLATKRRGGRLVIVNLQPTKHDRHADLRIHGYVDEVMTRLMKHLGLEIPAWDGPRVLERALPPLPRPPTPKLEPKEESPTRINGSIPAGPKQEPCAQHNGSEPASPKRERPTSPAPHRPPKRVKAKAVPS

For orientation: inhibition means the drop in the measured response relative to a control, in per cent. For the compound `CCCCCCCCCCCCCC(=O)NCCCC[C@H](NC(=O)OCc1ccccc1)C(=O)Nc1ccccc1`, the inhibition in [1] was 1.7%; in test [2], 1.7%; in test [3], -0.59%; in [4] it was 42%; in [5] it was 5.2%; in test [6] it was -2.3%. The inhibition in test [7] is 2.8%; in test [8], -3.5%.

Take `O=C(Cc1ccc(/N=N/c2ccccc2)cc1)NCCCC[C@H](NC(=O)OCC1c2ccccc2-c2ccccc21)C(=O)O`: the inhibition entry in [9] is “inactive”.

For `CC[C@H](C)[C@H](NC(=O)[C@H](CCCNC(=N)N)NC(C)=O)C(=O)N[C@@H](CCCCNC(=O)Cc1ccc(/N=N/c2ccc(O)cc2)cc1)C(=O)N[C@@H](CCCNC(=N)N)C(=O)N[C@@H](Cc1ccc(O)cc1)C(N)=O` (Ac-RIK(X1)RY-NH2), in test [10], the outcome was inactive. The inhibition entry in test [11] was “Dose-dependent effect”; in [8], 43%; in [13], “Dose-dependent effect”. Also, the inhibition entry in test [12] was “Active”.

`CC[C@H](C)[C@H](NC(=O)[C@H](CCCNC(=N)N)NC(C)=O)C(=O)N[C@@H](CCCCNC(=O)c1ccc(/N=N/c2ccc(N(C)C)cc2)cc1)C(=O)N[C@@H](CCCNC(=N)N)C(=O)N[C@@H](Cc1ccc(O)cc1)C(N)=O` (Ac-RIK(X2)RY-NH2): the inhibition turned out to be 42% in [1], 34% in test [2], 22% in test [3] and 13% in [8]. In addition, the TDI entry in test [14] was “inactive”.

For `CC[C@H](C)[C@H](NC(=O)[C@H](CCCNC(=N)N)NC(C)=O)C(=O)N[C@@H](CCCCNC(=O)CCc1ccc(/N=N/c2ccc(N(C)C)cc2)cc1)C(=O)N[C@@H](CCCNC(=N)N)C(=O)N[C@@H](Cc1ccc(O)cc1)C(N)=O` (Ac-RIK(X3)RY-NH2), the inhibition in [1] is 42%; in test [2], 11%; in [5], 23%; in test [8], 13%. Besides, in test [14], the TDI result was “inactive”.

Regarding `CC[C@H](C)[C@H](NC(=O)[C@H](CCCNC(=N)N)NC(C)=O)C(=O)N[C@@H](CCCCNC(=O)Cc1ccc(/N=N/c2ccc(N(C)C)cc2)cc1)C(=O)N[C@@H](CCCNC(=N)N)C(=O)N[C@@H](Cc1ccc(O)cc1)C(N)=O` (Ac-RIK(X4)RY-NH2), the TDI entry in [15] was “Active”. In [8], the inhibition was 40%.

Consider `CCCCCCCCCCCCCC(=S)NCCCC[C@H](NC(=O)[C@@H](NC(=O)[C@H](CCCNC(=N)N)NC(C)=O)[C@@H](C)CC)C(=O)N[C@@H](CCCNC(=N)N)C(=O)N[C@@H](Cc1ccc(O)cc1)C(N)=O` (Ac-RI[Lys(thiomyristoyl)]RY-NH2), for which the result in [10] was inactive. The inhibition entry in [11] and in test [13] was “Dose-dependent effect” throughout. The inhibition entry in test [12] is “Active”.
